Laboratory results as given in ChEMBL document CHEMBL3813647, “Discovery of an Orally Active and Liver-Targeted Prodrug of 5-Fluoro-2'-Deoxyuridine for the Treatment of Hepatocellular Carcinoma” (J Med Chem, 2016).

How the values were obtained:
[1] = Cytotoxicity against human SMMC7721 cells assessed as reduction in cell viability after 72 hrs by MTT assay; type: functional, cell-based; conditions: SMMC-7721, 72 h
How it was run: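 Cells in RPMI-1640 with 10% FBS, seeded at 4 × 10³ per well and attached for 24 h. Compound (DMSO ≤0.5% final) added for 72 h at 37 °C, 5% CO2. Viability read by MTT. IC50 set against 0.5% DMSO-treated cells taken as 100% viable. Mean of two independent experiments, each run in triplicate.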

[2] = system: Liver; assay: Drug metabolism in phenobarbital/beta-napthoflavone treated Sprague-Dawley rat liver S9 fraction assessed as prodrug activation at 50 uM preincubated for 5 mins followed by NADPH addition measured up to 60 mins by HPLC-MS/MS analysis; type: ADME, subcellular; conditions: s9, 1 h
How it was run: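 S9 prepared from livers of Sprague-Dawley rats dosed i.g. with phenobarbital/β-naphthoflavone for 3 days. Incubation: 100 mM KH2PO4 pH 7.4, 5 mg/mL S9, compound at 50 μM, 5 min preincubation at 37 °C, then 2 mM NADPH. Samples at 0–60 min, MeOH extraction, FdUMP (m/z 325→129) measured by HPLC-MS/MS. Triplicate.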

[3] = Half life in rat plasma by HPLC analysis; type: ADME, cell-free
How it was run: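 Rat plasma, 37 °C. Compound added from a 2.5 mM stock, sampled at 0–24 h, quenched with MeOH. Analyzed by HPLC-UV at 267 nm (C8 column, MeOH:H2O 68:32). Triplicate samples.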

[4] = system: Liver; assay: Drug uptake in Sprague-Dawley rat liver S9 fraction treated with (S)-Isopropyl 2-(((R)-(((2R,3S,5R)-5-(5-fluoro-2,4-dioxo 3,4-dihydropyrimidin-1(2H)-yl)-3-hydroxytetrahydrofuran-2-yl)methoxy)((2-methylbenzyl)oxy)phosphoryl)amino)propanoate at 20 ug/mL preincubated for 5 mins followed by NADPH addition measured at 20 mins by HPLC-MS/MS analysis; type: ADME, subcellular; conditions: s9, 20 min
How it was run: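 Rat liver S9 (10 mg/mL) incubated with compound at 20 μg/mL. Parent, intermediate A and FdUMP followed over time by HPLC-MS/MS. Negative control run without NADPH.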

Drug metabolism [2] [nmol/min/mg] | half-life [3] [h] | Drug uptake [4] | Compound | IC50 [1] [µM]
12.5 | > 24 |  | O=c1[nH]c(=O)n([C@H]2C[C@H](O)[C@@H](COP(=O)(NCc3ccccc3)OCc3cccc(F)c3)O2)cc1F (some centres undefined) | 241
32.8 | > 24 |  | O=c1[nH]c(=O)n([C@H]2C[C@H](O)[C@@H](COP(=O)(NCc3ccccc3)OCc3cccc(Br)c3)O2)cc1F (some centres undefined) | 225
34.7 | > 24 |  | O=c1[nH]c(=O)n([C@H]2C[C@H](O)[C@@H](COP(=O)(NCc3ccccc3)OCc3ccccc3F)O2)cc1F (some centres undefined) | 155
22.6 | > 24 |  | O=c1[nH]c(=O)n([C@H]2C[C@H](O)[C@@H](COP(=O)(NCc3ccccc3)OCc3cccc(Cl)c3)O2)cc1F (some centres undefined) | 206
 |  | metabolite_detected | Cc1ccccc1CO[P@](=O)(N[C@@H](C)C(=O)O)OC[C@H]1O[C@@H](n2cc(F)c(=O)[nH]c2=O)C[C@@H]1O | 

Further lines, the molecule ahead of its results:

Compound | Drug metabolism [2] [nmol/min/mg] | half-life [3] [h] | Drug uptake [4] | IC50 [1] [µM]
COc1ccccc1COP(=O)(NCc1ccccc1)OC[C@H]1O[C@@H](n2cc(F)c(=O)[nH]c2=O)C[C@@H]1O (some centres undefined) | 238.9 | 3.4 |  | 6.8
Cc1ccc(COP(=O)(NCc2ccccc2)OC[C@H]2O[C@@H](n3cc(F)c(=O)[nH]c3=O)C[C@@H]2O)cc1 (some centres undefined) | 53.5 | > 24 |  | 31.7
O=c1[nH]c(=O)n([C@H]2C[C@H](O)[C@@H](COP(=O)(NCc3ccccc3)OCc3ccc(Br)cc3)O2)cc1F (some centres undefined) | 39.1 | > 24 |  | 107
O=c1[nH]c(=O)n([C@H]2C[C@H](O)[C@@H](COP(=O)(NCc3ccccc3)OCc3ccc(Cl)cc3)O2)cc1F (some centres undefined) | 25.6 | > 24 |  | 133
Cc1cccc(COP(=O)(NCc2ccccc2)OC[C@H]2O[C@@H](n3cc(F)c(=O)[nH]c3=O)C[C@@H]2O)c1 (some centres undefined) | 49.4 | > 24 |  | 139
O=c1[nH]c(=O)n([C@H]2C[C@H](O)[C@@H](COP(=O)(NCc3ccccc3)OCc3ccccc3Cl)O2)cc1F (some centres undefined) | 29.2 | > 24 |  | 132
COc1cccc(COP(=O)(NCc2ccccc2)OC[C@H]2O[C@@H](n3cc(F)c(=O)[nH]c3=O)C[C@@H]2O)c1 (some centres undefined) | 118.7 | > 24 |  | 386
